Compounds with a hit are over-represented: about 0.58% of the library has one in this group of screens.
V1aR counter = V1a receptor agonism, counter-screen for OXTR agonists. actives 0.25% (n = 320,000). P37288. CHO-V1R cells, Fluo-8 calcium fluorescence, agonist mode; 0% DMSO, 100% 3 nM vasopressin. activation, % at 3 µM;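 active means activation above the mean activation of all tested compounds plus 3 SD, per screening run, cut at about 20% in these data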;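 further: signal is peak over basal fluorescence ratio across a 100 second FLIPR read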
Target sequence (P37288 whole entry, looked up): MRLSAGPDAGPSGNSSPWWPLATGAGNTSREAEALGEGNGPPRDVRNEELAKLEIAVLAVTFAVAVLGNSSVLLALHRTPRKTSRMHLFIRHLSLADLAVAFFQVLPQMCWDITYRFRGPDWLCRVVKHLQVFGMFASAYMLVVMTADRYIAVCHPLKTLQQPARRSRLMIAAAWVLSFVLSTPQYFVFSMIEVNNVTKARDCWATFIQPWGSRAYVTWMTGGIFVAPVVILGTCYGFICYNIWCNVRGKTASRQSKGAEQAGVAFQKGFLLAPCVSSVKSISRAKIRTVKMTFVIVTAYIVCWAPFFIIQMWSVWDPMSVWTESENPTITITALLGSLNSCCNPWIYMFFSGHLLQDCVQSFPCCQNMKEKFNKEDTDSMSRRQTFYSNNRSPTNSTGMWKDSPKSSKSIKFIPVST
OXTR potentiator = human OXTR potentiation. P30559. CHO-OTR cells, Fluo-8 calcium fluorescence, potentiator mode; 0% = oxytocin EC15, 100% = EC100. activation, % at 3 µM. actives 0.061% (n = 320,000);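 active means activation above that plate's cutoff, the mean activation of tested compounds plus 3 SD, cut at about 6.6% in these data, passing the limit was not always enough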
Target sequence (P30559 whole entry, looked up): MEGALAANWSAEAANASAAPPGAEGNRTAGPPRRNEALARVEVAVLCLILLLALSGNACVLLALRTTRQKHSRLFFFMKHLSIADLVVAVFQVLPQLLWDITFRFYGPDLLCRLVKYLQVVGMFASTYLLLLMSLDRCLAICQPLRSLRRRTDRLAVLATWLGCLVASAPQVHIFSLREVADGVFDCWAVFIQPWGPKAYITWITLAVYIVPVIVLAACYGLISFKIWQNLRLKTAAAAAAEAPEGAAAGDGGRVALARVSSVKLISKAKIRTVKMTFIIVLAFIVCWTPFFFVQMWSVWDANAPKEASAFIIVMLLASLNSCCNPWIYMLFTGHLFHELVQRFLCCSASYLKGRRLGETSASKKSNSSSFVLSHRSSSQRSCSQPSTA
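test system = CHO-OTR cells, human receptor | compound = single-point 3.0 µM | schedule = 6 min compound pre-incubation at room temperature, 100 s kinetic read | signal = Fluo-8 no-wash calcium dye fluorescence, excitation 470-495 nm, emission 515-575 nm | repeats = single well per compound, singlicate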
OXTR ag = human OXTR agonism; activation, % at 3 µM; actives 0.32% (n = 320,000); CHO-OTR cells, Fluo-8 calcium fluorescence; normalized: DMSO 0%, oxytocin 100%; P30559;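 active means activation above the mean of all tested compounds plus 3 SD, cutoff set per screening run, cut at about 20% in these data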;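 further: peak over basal fluorescence ratio from a 100 s FLIPR kinetic read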
TRPN1 ag = activates the zebrafish TRPN1 channel; HEK293 zebrafish TRPN1-YFP, Fluo-8 calcium fluorescence; 100% = response to 87 µM carbachol; actives 0.18% (n = 220,000); activation, % at 3 µM;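 active means activation above its plate's cutoff, the mean activation of test wells on that plate plus 3 SD, cut at about 19% in these data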
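Control set: carbachol 87 µM as high control, DMSO as low control; system: HEK293 stable line with zebrafish TRPN1-YFP; read-out: % activation versus carbachol response; detection: intracellular calcium fluorescence with Fluo-8; doses: single test compound dose, 3 µM nominal, 0.3% DMSO; schedule: dye 1 h 37 °C plus 30 min RT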
TRPML3 agonist = agonists of human TRPML3 channel. Q8TDD5. HEK293 TRPML3-YFP, Fluo-8 calcium fluorescence; 100% = the carbachol control signal. activation, % at 3 µM. actives 0.29% (n = 220,000). AID 1448;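 active means activation above its plate's cutoff, the mean activation of the plate's test wells plus 3 SD, cut at about 12% in these data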
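Material: TRPML3-YFP stable HEK293 cells | Dosing: One concentration, 3 µM nominal, 0.3% DMSO | Timing: 125 s total fluorescence read per well | Technique: Fluo-8 calcium dye fluorescence, ex 470-495, em 515-575 nm | Measure: Percent activation from peak-to-basal fluorescence ratio, scaled between DMSO and carbachol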
OXTR pot confirm = confirmation of human oxytocin receptor potentiators. shares compounds with OXTR potentiator. CHO-OTR cells, Fluo-8 calcium fluorescence, potentiation; scaled from low-dose to maximal oxytocin. activation, % at 3 µM. 180 tested, under 10 active. AID 434985;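 active means mean percent activation over triplicates above a cutoff set from solvent-only control plates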;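 further: compounds tested in the presence of an EC15 dose of oxytocin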
V1aR agonist cf = confirmation of human vasopressin V1a receptor agonists | CHO-V1R cells, Fluo-8 calcium fluorescence, agonist | actives 20% (n = 180) | activation, % at 3 µM | shares compounds with V1aR counter;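 active means average activation exceeds primary screen hit cutoff, cut at about 21% in these data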;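 further: peak over basal fluorescence ratio during a 100 s FLIPR read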
OXTR counter = activates oxytocin receptor in V1a agonist counter-screen. activation, % at 3 µM. shares compounds with V1aR counter. AID 434969. CHO-OTR cells, Fluo-8 calcium fluorescence. actives 10% (n = 180);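 active means mean activation over three repeats above the cutoff from the earlier oxytocin receptor agonist screen, cut at about 20% in these data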;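 further: peak over minimum fluorescence ratio within a 100 second FLIPR read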
Large screens that a line does not name were inactive (follow-up assays come after a bar, where shown).

COc1cc(SC)ccc1C(=O)NCCCOC(C)C	OXTR potentiator 11 | OXTR pot confirm inactive
CCOc1ccccc1Nc1nc(N)nc(CSc2nncn2C)n1	OXTR potentiator 11 | OXTR pot confirm inactive
CCN(CC(=O)Nc1c(F)cccc1F)C(=O)c1ccc2c(c1)OCCO2	none (no result: TRPN1 ag, TRPML3 agonist)
COc1cc(Nc2cc(C)nc3ncnn23)cc(OC)c1	OXTR potentiator 6.4 | OXTR pot confirm inactive
CCn1c(=O)c(C(=O)Nc2ccccn2)c(O)c2ccccc21	OXTR potentiator 12 | OXTR pot confirm inactive
COc1ccc(NC(=O)NCCCCc2ccccc2)c(OC)c1	none (no result: TRPN1 ag, TRPML3 agonist)
CCn1cc(C(=O)NCC(OC)OC)c(=O)c2cc(S(=O)(=O)N3CCOCC3)ccc21	OXTR potentiator 13 (no result: TRPN1 ag, TRPML3 agonist) | OXTR pot confirm inactive
O=C(CCCC(=O)NCC1CCCO1)NCC1CCCO1 (stereo not drawn)	V1aR counter 20 | V1aR agonist cf inactive | OXTR counter inactive
COc1ccc(/C=C2/SC(=S)N(NS(=O)(=O)c3ccccc3)C2=O)cc1	none (no result: TRPN1 ag, TRPML3 agonist)
Cc1coc2c(C)c3oc(=O)c(CCC(=O)NCCCN4CCCC4=O)c(C)c3cc12	OXTR potentiator 12 (no result: TRPN1 ag, TRPML3 agonist) | OXTR pot confirm inactive
CCOc1ccc(OCC)c(Nc2cc(C)nc3ncnn23)c1	OXTR potentiator 16 | OXTR pot confirm inactive
O=C(N/N=C/c1cc([N+](=O)[O-])ccc1N1CCNCC1)c1ccc([N+](=O)[O-])cc1	none
CC(Sc1ccc(Cl)cc1)C(=O)NCc1ccc2c(c1)OCO2 (stereo not drawn)	OXTR potentiator 9.4 | OXTR pot confirm inactive
CCCCc1ccc(NC(=O)N[C@H](C(=O)O)C(C)CC)cc1 (stereo partly drawn)	OXTR potentiator 13 | OXTR pot confirm inactive
CCCc1cnc(NCCNCC(O)COc2ccc(Cl)c(Cl)c2)nc1 (stereo not drawn)	none
CC(C)(C)NC(=O)NC(=O)C[n+]1ccc(Cc2ccc([N+](=O)[O-])cc2)cc1	none (no result: TRPN1 ag, TRPML3 agonist)
CNC(=O)c1c(NC(=O)c2cc(-c3cc(C)c(C)cc3O)n[nH]2)sc2c1CCCC2	OXTR potentiator 6.6 | OXTR pot confirm inactive
O=c1cnnc(N/N=C/c2ccc3c(c2)OCO3)[nH]1	OXTR potentiator 10 | OXTR pot confirm inactive
CC(C)(C)CC(=O)Nc1nnc(C(F)(F)F)s1	none
COC(=O)CN(c1nc(C)cc(OC)n1)S(=O)(=O)c1ccccc1	none (no result: V1aR counter, OXTR potentiator, OXTR ag)
O=C(NC(=S)NCCc1ccccn1)c1ccccc1	none
Cc1cc(C)c(S(=O)(=O)N(C)CC(=O)NC2CCCC2)c(C)c1	none
COc1ccccc1CNC(=O)C(=O)Nc1ccc(C(=O)N2CCC(C)CC2)cc1	none (no result: TRPN1 ag, TRPML3 agonist)
CCOC(=O)C1=C(CNCCOc2ccc(OC)cc2)NC(=O)NC1c1ccc2c(c1)OCO2 (stereo not drawn)	OXTR potentiator 10 | OXTR pot confirm inactive
Cn1c(=O)c2c(nc(NCCCO)n2Cc2cccc(Br)c2)n(C)c1=O	OXTR potentiator 11 | OXTR pot confirm inactive
CCCCn1c(-c2ccoc2C)n[nH]c1=S	OXTR potentiator 10 | OXTR pot confirm inactive
COc1cc(OC)cc(C(=O)NCC(=O)N2CCN(S(=O)(=O)c3ccccc3F)CC2)c1	OXTR potentiator 14 (no result: TRPN1 ag, TRPML3 agonist) | OXTR pot confirm inactive
CCc1cc2c(-c3ccccc3)cc(=O)oc2cc1OC(C)C(=O)NCC1CCC(C(=O)O)CC1 (stereo not drawn)	OXTR potentiator 9.8 (no result: TRPN1 ag, TRPML3 agonist) | OXTR pot confirm inactive
O=C(/C=C/c1cccs1)Nc1ccncc1	OXTR potentiator 13 | OXTR pot confirm inactive
CCCN(c1nc(C)cc(OC)n1)S(=O)(=O)c1ccccc1	OXTR potentiator 13 | OXTR pot confirm inactive
O=C(NCc1ccco1)c1cc2cc(Br)ccc2o1	none (no result: TRPN1 ag, TRPML3 agonist)
CN(C)CCNc1c2c(nc3nnnn13)CCCC2	none
CCN(C(=S)NC(=O)CCc1ccccc1)c1ccccc1	OXTR potentiator 12 | OXTR pot confirm inactive
COc1ccc(CC(=O)Nc2cccc(C(=O)O)c2C)cc1	none
Cc1cn([C@H]2C[C@H](O)[C@@H](COS(=O)(=O)O)O2)c(=O)[nH]c1=O	OXTR potentiator 14 (no result: TRPN1 ag, TRPML3 agonist) | OXTR pot confirm inactive
COc1cc(OC)cc(C(=O)NCC(=O)Nc2ccc(OC)c(Cl)c2)c1	none (no result: TRPN1 ag, TRPML3 agonist)
CC1=C(C(=O)OC(C)C)C(c2cccs2)NC(=O)N1 (stereo not drawn)	OXTR potentiator 9.9 | OXTR pot confirm inactive
O=C(CSc1nc2ccccc2s1)NCc1cc([N+](=O)[O-])ccc1O	none (no result: TRPN1 ag, TRPML3 agonist)
O=C(CC1C(=O)NCCN1C(=O)c1ccccc1)Nc1cc(Cl)ccc1Cl (stereo not drawn)	none (no result: TRPN1 ag, TRPML3 agonist)
Cc1oc(-c2ccc(Cl)cc2)nc1CS(=O)CC(=O)NCc1ccco1 (stereo not drawn)	OXTR potentiator 7.9 (no result: TRPN1 ag, TRPML3 agonist) | OXTR pot confirm inactive
Cc1cc(C)n(C(C)Sc2ccccc2)n1 (stereo not drawn)	OXTR potentiator 14 (no result: TRPN1 ag, TRPML3 agonist) | OXTR pot confirm inactive
Cc1cc2nc(/C(C#N)=C\c3ccc(-c4ccccc4C(=O)O)o3)[nH]c2cc1C	none (no result: TRPN1 ag, TRPML3 agonist)
COc1ccc(C(C)NC(=O)c2ccc([N+](=O)[O-])cc2)cc1OC (stereo not drawn)	none
Cc1c(C(=O)NCc2ccccn2)oc2c(Cl)cccc12	OXTR potentiator 13 (no result: TRPN1 ag, TRPML3 agonist) | OXTR pot confirm inactive
O=S(=O)(c1ccc(S(=O)(=O)N2CCOCC2)cc1)N1CCCC1	OXTR potentiator 12 | OXTR pot confirm inactive
CC(=O)N1CCOc2ccc(S(=O)(=O)N3CCC(C(=O)NCc4ccccc4)CC3)cc21	none (no result: TRPN1 ag, TRPML3 agonist)
CC(Oc1cc2oc(=O)cc(-c3ccccc3)c2cc1Cl)C(=O)NCC1CCC(C(=O)O)CC1 (stereo not drawn)	none (no result: TRPN1 ag, TRPML3 agonist)
CC(=O)Nc1ccccc1OCc1cnc(Cl)s1	none
CC(N=Cc1c(O)c2ccccc2oc1=O)C(=O)O (stereo not drawn)	none
COCCN=C1N[C@@H](c2cccc(C(F)(F)F)c2)C(C(=O)OC)=C(C)N1Cc1ccccc1	none (no result: TRPN1 ag, TRPML3 agonist)
COC(=O)CSc1[nH]c2ccc(F)cc2c1[N+](=O)[O-]	OXTR potentiator 9.0 | OXTR pot confirm inactive
O=C(c1ccccc1)N1CCN(S(=O)(=O)N2CCOCC2)CC1	OXTR potentiator 14 | OXTR pot confirm inactive
O=C(NC(c1ccccc1)c1ccccc1)C1CCCC1	OXTR potentiator 12 | OXTR pot confirm inactive
Cc1cc(C)n(-c2cccc(CN(C)Cc3nc(-c4cnccn4)no3)c2)n1	none

Screens from PubChem BioAssay.
